In ChEMBL document CHEMBL4673243, “Discovery of 9-Cyclopropylethynyl-2-((S)-1-[1,4]dioxan-2-ylmethoxy)-6,7-dihydropyrimido[6,1-a]isoquinolin-4-one (GLPG1205), a Unique GPR84 Negative Allosteric Modulator Undergoing Evaluation in a Phase II Clinical Trial” (J Med Chem, 2020):
Values after ≈ are worked out from the molar mass of the structure shown.

Legend:
[1] = Plasma protein binding in mouse at 5 uM measured after 4 hrs by LC-MS/MS analysis
[2] = Plasma protein binding in rat at 5 uM measured after 4 hrs by LC-MS/MS analysis
[3] = Plasma protein binding in human at 5 uM measured after 4 hrs by LC-MS/MS analysis
[4] = in vitro; settings: mouse, liver microsomes
[5] = in vitro; settings: human, liver microsomes
[6] = in vitro; settings: mouse, cryopreserved hepatocytes
[7] = in vitro; settings: human, cryopreserved hepatocytes
[8] = in vitro; settings: rat, liver microsomes
[9] = in vivo; settings: male, Sprague-Dawley, rat, po, 5 mg/kg
[10] = in vitro; settings: rhesus monkey, liver microsomes
[11] = in vitro; settings: dog, liver microsomes
[12] = target: 3',5'-cyclic-AMP phosphodiesterase 4A (Homo sapiens, UniProt P27815); assay: Inhibition of recombinant human PDE4A overexpressed in HEK293 cells assessed as reduction in cAMP hydrolysis by HTRF based immunoassay; type: cell-based
Chain of 3',5'-cyclic-AMP phosphodiesterase 4A (P27815 whole entry): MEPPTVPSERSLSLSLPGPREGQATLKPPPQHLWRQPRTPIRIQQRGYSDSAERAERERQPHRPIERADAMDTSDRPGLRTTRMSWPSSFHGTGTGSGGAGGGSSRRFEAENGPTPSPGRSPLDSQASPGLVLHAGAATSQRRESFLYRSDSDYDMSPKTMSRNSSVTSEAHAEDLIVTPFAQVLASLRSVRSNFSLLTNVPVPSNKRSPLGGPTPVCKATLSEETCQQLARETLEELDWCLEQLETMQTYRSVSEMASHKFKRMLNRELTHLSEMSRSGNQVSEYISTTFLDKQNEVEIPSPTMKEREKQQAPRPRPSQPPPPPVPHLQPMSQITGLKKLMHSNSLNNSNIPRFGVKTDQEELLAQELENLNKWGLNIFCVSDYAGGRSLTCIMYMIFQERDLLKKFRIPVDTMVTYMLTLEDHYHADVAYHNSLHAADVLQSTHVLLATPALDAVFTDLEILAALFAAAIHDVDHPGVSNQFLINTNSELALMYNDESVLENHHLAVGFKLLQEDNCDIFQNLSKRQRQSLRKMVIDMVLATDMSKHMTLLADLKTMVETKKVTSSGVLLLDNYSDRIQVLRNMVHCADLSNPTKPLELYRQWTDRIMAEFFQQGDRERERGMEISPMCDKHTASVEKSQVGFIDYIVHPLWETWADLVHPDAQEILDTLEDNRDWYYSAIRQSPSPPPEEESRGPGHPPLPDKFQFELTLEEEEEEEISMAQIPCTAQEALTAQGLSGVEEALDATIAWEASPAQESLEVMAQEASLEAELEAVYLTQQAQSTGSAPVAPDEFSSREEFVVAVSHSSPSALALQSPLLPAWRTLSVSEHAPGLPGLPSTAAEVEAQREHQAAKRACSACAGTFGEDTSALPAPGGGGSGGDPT
Procedure, shortened: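 Human PDE4A from lysate of HEK293 cells overexpressing the enzyme hydrolyses cAMP; remaining cAMP measured by HTRF competitive immunoassay (d2-labelled cAMP vs cryptate anti-cAMP antibody), signal inversely proportional to cAMP; IC50 determined.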

[13] = Inhibition of embelin-induced migration of human neutrophils preincubated for 30 mins followed by embelin addition and measured after 1 hr by ATPlite luminescence assay; settings: Neutrophil
[14] = in vivo; settings: male, Sprague-Dawley, rat, po, 5 mg/kg; remark: listed apart in the source
[15] = in vivo; settings: male, Sprague-Dawley, rat, po, 5 mg/kg; remark: listed apart in the source
[16] = physchem; settings: aqueous solution with 2% DMSO, pH 7.4
[17] = target: T1, CYP1A2 (Homo sapiens, UniProt P05177); assay: Inhibition of CYP1A2 in human liver microsomes at 10 uM using probe substrate and in presence of co-factor measured after 20 mins by LC-MS/MS analysis relative to control; type: ADME
T1 sequence (P05177 whole entry): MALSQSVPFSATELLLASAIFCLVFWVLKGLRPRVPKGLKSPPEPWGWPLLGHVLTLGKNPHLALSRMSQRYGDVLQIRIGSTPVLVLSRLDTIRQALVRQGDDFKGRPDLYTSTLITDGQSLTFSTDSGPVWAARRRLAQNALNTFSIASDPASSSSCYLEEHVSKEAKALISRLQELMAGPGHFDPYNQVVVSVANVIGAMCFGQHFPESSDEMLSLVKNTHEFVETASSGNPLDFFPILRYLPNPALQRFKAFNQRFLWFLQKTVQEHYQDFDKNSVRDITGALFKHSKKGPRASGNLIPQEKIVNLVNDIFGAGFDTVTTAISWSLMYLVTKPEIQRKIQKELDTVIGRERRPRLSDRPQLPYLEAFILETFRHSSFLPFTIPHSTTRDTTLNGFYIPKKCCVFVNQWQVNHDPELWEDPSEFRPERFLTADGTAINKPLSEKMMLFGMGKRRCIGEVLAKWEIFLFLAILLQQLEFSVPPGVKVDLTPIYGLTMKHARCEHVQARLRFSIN

[18] = target: CYP2C19 (Homo sapiens, UniProt P33261); assay: Inhibition of CYP2C19 in human liver microsomes at 10 uM using probe substrate and in presence of co-factor measured after 20 mins by LC-MS/MS analysis relative to control; type: ADME
Chain of CYP2C19 (P33261 whole entry): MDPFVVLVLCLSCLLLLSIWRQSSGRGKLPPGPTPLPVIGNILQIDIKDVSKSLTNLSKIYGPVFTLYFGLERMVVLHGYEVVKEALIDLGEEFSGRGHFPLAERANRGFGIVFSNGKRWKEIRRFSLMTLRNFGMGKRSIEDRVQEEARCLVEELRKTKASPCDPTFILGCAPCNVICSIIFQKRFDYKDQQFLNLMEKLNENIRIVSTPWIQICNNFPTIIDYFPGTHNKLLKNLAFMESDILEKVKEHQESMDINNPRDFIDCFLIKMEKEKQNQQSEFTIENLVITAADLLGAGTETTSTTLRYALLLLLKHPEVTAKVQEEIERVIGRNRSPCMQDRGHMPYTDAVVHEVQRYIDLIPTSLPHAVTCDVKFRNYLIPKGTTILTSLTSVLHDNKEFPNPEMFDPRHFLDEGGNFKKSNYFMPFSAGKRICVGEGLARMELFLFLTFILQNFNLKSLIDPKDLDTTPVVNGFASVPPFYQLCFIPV

[19] = target: CYP2C9 (Homo sapiens, UniProt P11712); assay: Inhibition of CYP2C9 in human liver microsomes at 10 uM using probe substrate and in presence of co-factor measured after 20 mins by LC-MS/MS analysis relative to control; type: ADME
Chain of CYP2C9 (P11712 whole entry): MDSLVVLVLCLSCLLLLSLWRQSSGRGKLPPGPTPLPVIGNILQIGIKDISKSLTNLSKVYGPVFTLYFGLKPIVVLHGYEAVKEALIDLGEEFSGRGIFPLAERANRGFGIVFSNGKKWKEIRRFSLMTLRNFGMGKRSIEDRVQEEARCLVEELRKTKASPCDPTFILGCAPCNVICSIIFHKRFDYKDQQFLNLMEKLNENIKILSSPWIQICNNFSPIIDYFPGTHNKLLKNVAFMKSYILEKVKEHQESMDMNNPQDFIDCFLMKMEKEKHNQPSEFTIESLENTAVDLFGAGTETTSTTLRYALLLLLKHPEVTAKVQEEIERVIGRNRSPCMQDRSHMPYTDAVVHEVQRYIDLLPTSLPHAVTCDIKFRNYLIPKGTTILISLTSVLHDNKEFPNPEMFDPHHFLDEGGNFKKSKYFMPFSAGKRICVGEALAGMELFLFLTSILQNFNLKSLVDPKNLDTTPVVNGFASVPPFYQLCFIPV

[20] = target: CYP2D6 (Homo sapiens, UniProt P10635); assay: Inhibition of CYP2D6 in human liver microsomes at 10 uM using probe substrate and in presence of co-factor measured after 20 mins by LC-MS/MS analysis relative to control; type: ADME
Chain of CYP2D6 (P10635 whole entry): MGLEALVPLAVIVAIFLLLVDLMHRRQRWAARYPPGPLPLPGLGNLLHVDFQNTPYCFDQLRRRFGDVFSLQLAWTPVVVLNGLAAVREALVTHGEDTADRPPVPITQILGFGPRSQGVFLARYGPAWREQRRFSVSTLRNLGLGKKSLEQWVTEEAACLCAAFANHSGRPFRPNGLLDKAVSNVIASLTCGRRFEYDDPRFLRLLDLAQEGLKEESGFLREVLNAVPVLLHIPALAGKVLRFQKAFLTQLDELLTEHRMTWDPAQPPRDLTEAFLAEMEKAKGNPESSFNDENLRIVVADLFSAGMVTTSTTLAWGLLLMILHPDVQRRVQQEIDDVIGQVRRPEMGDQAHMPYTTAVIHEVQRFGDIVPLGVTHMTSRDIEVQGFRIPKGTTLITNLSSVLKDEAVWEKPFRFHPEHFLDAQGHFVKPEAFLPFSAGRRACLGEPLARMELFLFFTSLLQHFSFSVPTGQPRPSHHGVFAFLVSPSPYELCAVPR

[21] = target: T2, CYP3A4 (Homo sapiens, UniProt P08684); assay: Inhibition of CYP3A4 in human liver microsomes at 10 uM using midazolam as probe substrate and in presence of co-factor measured after 20 mins by LC-MS/MS analysis relative to control; type: ADME
T2 sequence (P08684 whole entry): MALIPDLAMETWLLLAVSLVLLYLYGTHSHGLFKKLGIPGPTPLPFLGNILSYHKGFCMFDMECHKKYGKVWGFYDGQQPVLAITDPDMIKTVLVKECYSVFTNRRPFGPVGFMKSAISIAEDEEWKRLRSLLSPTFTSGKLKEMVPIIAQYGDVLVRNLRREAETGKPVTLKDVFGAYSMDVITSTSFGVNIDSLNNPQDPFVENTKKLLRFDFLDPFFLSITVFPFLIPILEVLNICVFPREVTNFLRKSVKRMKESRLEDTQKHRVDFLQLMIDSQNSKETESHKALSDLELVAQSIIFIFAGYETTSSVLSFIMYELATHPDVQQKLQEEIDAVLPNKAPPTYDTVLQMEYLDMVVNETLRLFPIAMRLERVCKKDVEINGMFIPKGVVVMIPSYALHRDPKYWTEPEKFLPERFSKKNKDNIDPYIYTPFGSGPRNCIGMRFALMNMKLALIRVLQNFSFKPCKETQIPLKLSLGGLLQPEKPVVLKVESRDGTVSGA

[22] = target: T2, CYP3A4; assay: Inhibition of CYP3A4 in human liver microsomes at 10 uM using testosterone as probe substrate and in presence of co-factor measured after 20 mins by LC-MS/MS analysis relative to control; type: ADME

`COc1ccc2c(c1)CCn1c-2cc(OCC2COc3ccccc3O2)nc1=O` (stereo not drawn) showed a fraction unbound at 4 h, 5 µM [1] of 0.01, a fraction unbound at 4 h, 5 µM [2] of 0.004 and a fraction unbound at 4 h, 5 µM [3] of 0.002. The CLint scaled at 0.5 h, 1 µM [4] was 532 mL/min/kg, the CLint scaled at 0.5 h, 1 µM [5] was 76.7 mL/min/kg and the CLint scaled at 1 µM [6] was 375 mL/min/kg. It also gave a CLint scaled at 1 µM [7] of 90 mL/min/kg and a CLint scaled at 0.5 h, 1 µM [8] of 615 mL/min/kg.

`N#Cc1ccccc1-c1ccc2c(c1)CCn1c-2cc(OCC2COCCO2)nc1=O` (stereo not drawn) showed an AUC(0-inf) at 24 h [9] of 2640 ng·h/mL, a CLint scaled at 0.5 h, 1 µM [10] of 193 mL/min/kg and a CLint scaled at 0.5 h, 1 µM [4] of 151 mL/min/kg. The CLint scaled at 0.5 h, 1 µM [5] was 86.7 mL/min/kg, the CLint scaled at 0.5 h, 1 µM [8] was 105 mL/min/kg and the CLint scaled at 0.5 h, 1 µM [11] was 167 mL/min/kg.

For `O=c1nc(OCC2COCCO2)cc2n1CCc1cc(CCc3ccccn3)ccc1-2` (stereo not drawn), the CLint scaled at 0.5 h, 1 µM [4] was 517 mL/min/kg and the CLint scaled at 0.5 h, 1 µM [5] was 25 mL/min/kg.

For `O=c1nc(OCC2COCCO2)cc2n1CCc1cc(C#CC3CC3)ccc1-2` (racemic), the IC50 ([12]; hek293) was “Not Active”, the IC50 [13] was 17 nM and the Tmax [14] was 1.7 h. It also gave an AUC(0-inf) at 24 h [9] of 10200 ng·h/mL, a Cmax at 1.7 h [15] of 2420 ng/mL and a CLint scaled at 0.5 h, 1 µM [4] of 162 mL/min/kg. The CLint scaled at 0.5 h, 1 µM [5] was 36.7 mL/min/kg and the CLint scaled at 0.5 h, 1 µM [8] was 23.3 mL/min/kg.

For `COc1ccc2c(c1)-c1cc(OCc3ccccc3F)nc(=O)n1CC2`, the IC50 ([12]; read-out: IC50) was > 10000 nM and the CLint scaled at 0.5 h, 1 µM [4] was 1970 mL/min/kg.

Work on `COc1ccc2c(c1)CCn1c-2cc(OCC2COCCO2)nc1=O` (stereo not drawn) yielded a fraction unbound at 4 h, 5 µM [1] of 0.389, a fraction unbound at 4 h, 5 µM [2] of 0.285 and a fraction unbound at 4 h, 5 µM [3] of 0.223. For the same molecule, the CLint scaled at 0.5 h, 1 µM [4] was 173 mL/min/kg, the CLint scaled at 0.5 h, 1 µM [5] was < 15 mL/min/kg and the CLint scaled at 1 µM [6] was 262 mL/min/kg. The CLint scaled at 1 µM [7] was < 11.7 mL/min/kg and the CLint scaled at 0.5 h, 1 µM [8] was < 23.3 mL/min/kg.

`COc1cc2c(cc1OC)-c1cc(OCCOc3ccccn3)nc(=O)n1CC2` gave an IC50 ([12]; read-out: IC50) of 586 nM and a solubility [16] of 18 µg/mL (≈ 45.5 µM).

With `COc1cc2c(cc1OC)-c1cc(NCc3ccccc3)nc(=O)n1CC2` the IC50 ([12]; read-out: IC50) was 553 nM, the inhibition at 20 min, 10 µM [17] was < 33% and the inhibition at 20 min, 10 µM [18] was < 33%. The inhibition at 20 min, 10 µM [19] was < 33%, the inhibition at 20 min, 10 µM [20] was < 33% and the inhibition at 20 min, 10 µM [21] was < 33%. For the same molecule, the inhibition at 20 min, 10 µM [22] was < 33%.

`COc1cc2c(cc1OC)-c1cc(OCc3ncccc3F)nc(=O)n1CC2` showed an IC50 ([12]; read-out: IC50) of 1090 nM.

With `COc1ccc2c(c1)CCn1c-2cc(OCCOc2ccccc2)nc1=O` the IC50 ([12]; read-out: IC50) was > 10000 nM.

`CN(CC#Cc1ccc2c(c1)CCn1c-2cc(OCC2COCCO2)nc1=O)Cc1ccccc1` (stereo not drawn) gave a CLint scaled at 0.5 h, 1 µM [4] of 433 mL/min/kg and a CLint scaled at 0.5 h, 1 µM [5] of 88.3 mL/min/kg.

For `COc1cc2c(cc1OC)-c1cc(OCCCc3ccccc3)nc(=O)n1CC2`, the solubility [16] was 3 µg/mL (≈ 7.64 µM).
